Read-outs that look alike come from different tables or passages of the source.

Usually IC50 stands for the concentration that inhibits the measured activity by half.

The test system of test [1] is SiHa. Description: CellTiter-Glo cytotoxicity assay, SiHa. The format is cell-based. The settings on record: Homo sapiens. In short, it runs like this: (§1)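 About 5,000 cells/well were dosed either continuously or for a 1 h pulse. After the pulse, cells were washed with pre-warmed medium and kept drug-free. Viability was read by CellTiter-Glo luminescence 72 h after dosing began. IC50 was the half-maximal growth-inhibiting concentration.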
Background: ATP-based viability assays read luminescence as a measure of living cells.

Test [2] relates to HCT-116. Description: CellTiter-Glo cytotoxicity assay, HCT-116. The conditions noted are these: Homo sapiens. The format is cell-based. In short, it runs like this: as §1
In test [3] the test system is SKNSH. The test is described as follows: CellTiter-Glo cytotoxicity assay, SKNSH. The settings on record: Homo sapiens, SK-N-SH. In kind it is cell-based. The essentials: as §1
The subject of test [4] is cancer cell lines. The test is described as follows: CellTiter-Glo cytotoxicity assay, cancer cell lines in general. The format is cell-based, human. The essentials: as §1
The subject of test [5] is various cancer cell lines. The conditions noted are these: read-out: IC50 against various cancer cell lines; in vitro; cited from earlier work.
Test [6] concerns SiHa cells. The test is described as follows: Caspase Glo 3/7 assay, SiHa. The format is cell-based, human. The conditions noted are these: 10 or 30 μM with 50 nM compound 3, 72 hours.
Test [7] has as its system MRC5, WI-38 and IMR-90 normal lung fibroblast cell lines. Description: Caspase Glo 3/7 assay, normal lung fibroblasts. The settings on record: control, 1 microM for 72 hours. The format is cell-based, human.

`CCC(=C/[C@H](C)C/C=C/C(C)=C/[C@@H](C)C(=O)[C@@H](C)[C@H](O)[C@@H](C)C/C(C)=C/C(=O)O)/C=C/[C@@H]1OC(=O)C=C[C@@H]1C` [Leptomycin B]: the IC50 in test [1] (72 h, read-out: SiHa (IC50 nM) 72h) worked out at 0.4 nM; in test [1] (read-out: SiHa (IC50 nM) 1h), 2.1 nM; in test [2] (HCT-116, 72 h, read-out: HCT-116 (IC50 nM) 72h), 0.3 nM; in test [2] (HCT-116, read-out: HCT-116 (IC50 nM) 1h), 4.3 nM; in test [3] (72 h, read-out: SKNSH (IC50 nM) 72h) it was 0.4 nM; in test [3] (read-out: SKNSH (IC50 nM) 1h), 4.1 nM. Also, the IC50 is less than 5 nM in test [4] (Homo sapiens, read-out: IC50, one hour exposure) and 0.1 to 10 nM in test [5]. Moreover, in test [4] (most cancer cell lines, 72 hour exposure), the “IC50, 72 hour exposure” value is recorded as “sub-nanomolar”.
For `Cc1ccc(C(=O)Cn2c3c(sc2=N)CCCC3)cc1` [pifithrin-alpha], the “Effect on compound 3-induced apoptosis (caspase 3/7)” value in test [6] is recorded as “blocked compound 3-induced apoptosis”.
With `CN[C@@H]1C[C@H]2O[C@@](C)([C@@H]1OC)n1c3ccccc3c3c4c(c5c6ccccc6n2c5c31)C(=O)NC4` [staurosporine], the “Caspase 3/7 activation” value in test [7] is reported as “dramatic induction of caspases”.
